A selection: hits, their analogues and other compounds. The true share with any hit is near 1.7%.
Hck Nef HTS: inhibitors of Nef-activated human Hck kinase, primary screen, biochemical, Z-Lyte FRET, 384-well, Hck-YEEI; Recombinant Hck-YEEI plus Nef, Z-Lyte FRET kinase assay; inhibition, % at 20 µM; hit rate 0.68% among 220,000; AID 463187, 2010;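 active = Hck-Nef kinase inhibition above about 50%, limit read from the data; inactive = inhibition below that limit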;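 also: 0% = DMSO with Hck plus Nef and 100% = Hck alone without Nef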
Target sequence (P08631 whole entry, looked up): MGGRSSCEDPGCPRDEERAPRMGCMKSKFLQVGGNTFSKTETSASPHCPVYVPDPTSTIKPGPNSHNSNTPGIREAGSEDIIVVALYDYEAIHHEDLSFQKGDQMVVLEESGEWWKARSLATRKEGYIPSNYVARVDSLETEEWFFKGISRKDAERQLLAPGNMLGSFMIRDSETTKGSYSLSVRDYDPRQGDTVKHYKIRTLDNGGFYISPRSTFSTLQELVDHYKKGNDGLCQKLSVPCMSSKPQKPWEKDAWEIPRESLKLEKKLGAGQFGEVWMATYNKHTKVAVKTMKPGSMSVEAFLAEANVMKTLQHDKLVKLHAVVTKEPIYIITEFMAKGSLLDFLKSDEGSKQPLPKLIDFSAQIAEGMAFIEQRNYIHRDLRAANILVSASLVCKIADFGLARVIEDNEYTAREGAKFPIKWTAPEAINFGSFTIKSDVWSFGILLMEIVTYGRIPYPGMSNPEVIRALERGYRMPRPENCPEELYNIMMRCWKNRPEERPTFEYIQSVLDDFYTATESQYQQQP
Runt-CBFb FRET: inhibitors of RUNX1 Runt–CBFb binding, primary screen, biochemical, FRET, Cerulean-Runt, Venus-CBFb, uHTS | inhibition, % at 20 µM | Runt-related transcription factor 1 (Homo sapiens) + Core-binding factor subunit beta … | Cerulean-Runt/Venus-CBFb FRET ratio 530/480, 1 h | hit rate 0.46% among 220,000;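 active = inhibition over about 50% at 20 µM in the single-dose screen, limit read from the data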;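 also: 0% = DMSO wells and 100% = excess unlabeled CBFb competitor control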
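Doses: 20 µM compound in 1% DMSO | Material: Cerulean-labeled Runt domain protein | Amount: Each fluorescent fusion protein 100 nM | Schedule: Two 1 h room-temperature incubations shielded from light | Measured by: FRET fluorescence | Evaluation: Loss of energy transfer signal | Controls: Unlabeled CBFb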
RanGTP-Imp inh: inhibitors of RanGTP-importin-beta interaction, primary screen, biochemical, FRET, CFP-Ran, YFP-importin-beta, homogeneous; Ran GTPase (GTP-bound) - importin-beta complex; cell-free CFP-Ran/YFP-importin-beta FRET ratio; inhibition, % (concentration not given with the values); hit rate 1.1% among 300,000;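 active = more than half of the replicate wells show a fall in the fluorescence ratio signal beyond about 16%, limit read from the data, passing the limit was not always enough; inconclusive = exactly half of the replicate wells pass the set limit; inactive = fewer than half of replicates pass the limit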;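 also: 0% = DMSO wells and 100% = Ran loaded with GDP instead of GTP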
Runt-SMMHC FRET: inhibitors of RUNX1 Runt–CBFb-SMMHC binding, primary screen, biochemical, FRET, Cerulean-Runt, Venus-CBFb-SMMHC, uHTS; Cerulean-Runt/Venus-CBFb-SMMHC FRET ratio 530/480, 1 h; inhibition, % at 20 µM; hit rate 0.74% among 220,000; AID 1434, 2008;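 active = mean inhibition across duplicate retests at 20 µM reaching about 50%, limit read from the data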;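 also: 0% = DMSO wells and 100% = wells with excess untagged CBFb-SMMHC; inhibitors lower the FRET ratio by blocking Runt binding to CBFb-SMMHC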
* marks the source's active call; other numbers are inactive results; u = inconclusive; x = no result given.

SMILES	Hck Nef HTS	Runt-CBFb FRET	RanGTP-Imp inh	Runt-SMMHC FRET
Cc1nc2ccn(Cc3ccccc3)c(=O)c2cc1C(=O)N1CCN(c2ccccc2)CC1	x	x	92*	x
COc1ccc(NC2=C3CC(C)CC=C3N(c3ccc(OC)cc3)C2=O)cc1 (centres undefined)	-7	0	0	2
O=C1NC(=Nc2ccc(O)cc2)S/C1=C\C=C\c1ccco1	94*	10	2	-11
CC(=O)c1c(C)[nH]c(C(=O)OCc2ccc(F)cc2Cl)c1C	-3	-1	1	-3
CCCCn1nc(NC(=O)CCC)c2cc3cc(OC)ccc3nc21	x	x	71*	x
CCOC(=O)Cc1csc(NC(=O)C(NC(=O)C2CCCCC2)C(C)C)n1 (centres undefined)	18	1	3	4
CC1=NN(C(C#N)c2ccccc2C)C(C)(C)C1 (centres undefined)	-31	75*	2	2
CCOC(=O)N1CCC(NC(=O)c2ccc(Cl)cc2)CC1	13	1	1	3
Cc1ccc(S(=O)(=O)c2cc3c(=O)n4ccccc4nc3n(C3CCCC3)c2=N)cc1	x	x	123*	x
COc1ccc(C#Cc2ccc3c(=O)c4ccccc4n(C)c3c2)cc1	x	x	88*	x
CC(C)(C)C(=O)O/N=C1\CCS(=O)(=O)c2sccc21	-27	0	-3	1
Cc1ccc(S(=O)(=O)NC(C(=O)Oc2ccc3c(C(F)(F)F)cc(=O)oc3c2)c2ccccc2)cc1 (centres undefined)	-1	19	36*	59*
N=c1c(C(=O)NCCc2ccccc2)cc2c(=O)n3ccccc3nc2n1CCCN1CCOCC1	x	x	175*	x
Cc1[nH]c2ccccc2c1/C=C/c1nc2ccccc2c(=O)[nH]1	23	18	34*	39
CCOc1ccc(C2C(C#N)=C(N)SC(N)=C2C#N)c(OCC)c1	5	15	19*	32
NC(=O)C1CCN(C(=O)C2CC(=O)N(c3ccc(F)cc3)C2)CC1 (centres undefined)	x	x	0	x
O=C(Nc1nonc1-c1ccc(F)cc1)c1ccco1	x	x	1	x
CC1(C)CC(=O)C2=C(C1)OC(N)=C(C#N)[C@@H]2c1ccccc1[N+](=O)[O-]	0	94*	49*	50
CN1CC2(Cc3c1ccc1ccccc31)C(=O)OC(C)(C)OC2=O	19	29	-1	113*
Cc1sc(NC(=O)C2=COCCO2)nc1-c1ccc(Cl)cc1	x	x	0	x
O=C(Nc1ccc(Cl)c(C(F)(F)F)c1)NC1CC2CCCC(C1)N2C1CC1 (centres undefined)	0	x	0	x
O=c1c(O)c(-c2ccc3c(c2)OCO3)oc2ccccc12	-4	-22	32*	-53
CCOC(=O)c1c(-c2ccccc2)[nH]c2ccc(O)cc12	5	-1	2	-2
N=c1c(C(=O)NCc2ccc(F)cc2)cc2c(=O)n3ccccc3nc2n1CCCN1CCOCC1	69*	12	x	65*
N#CC1=C(N)Oc2cc(O)ccc2C1c1ccccc1 (centres undefined)	-8	49	53*	65*
SMILES	Hck Nef HTS	Runt-CBFb FRET	RanGTP-Imp inh	Runt-SMMHC FRET
CC(C)(C)C(=O)NC(=S)Nc1ccc(Cc2ccncc2)cc1	x	x	7	x
COC(=O)c1ccc(-c2sc3nc(N4CCOCC4)c4c(c3c2N)CC(C)(C)OC4)o1	-9	-2	24*	-24
NC(=O)c1c(NC(=O)Cc2ccccc2)sc2c1CCN(Cc1ccccc1)C2	x	x	134*	x
Oc1ccc(Nc2nc(N3CCCC3)c3ccccc3n2)cc1	0	27	-3	71*
COC(=O)C1Sc2[nH]c(=O)sc2C2c3ccccc3OC(=O)C12 (centres undefined)	-1	17	60*	-4
CC(=O)c1cccc(Nc2cc(C)nc3ccccc23)c1	29	2	1	0
CC1(C)CC(=O)C=C(Nc2ccc(F)cc2)C1	0	1	27*	-5
COc1ccccc1N=Cc1c(C)c(C#N)c2[nH]c3ccccc3n2c1=O	53*	-3	2	-42
COC(=O)c1cc2c(=O)n3ccccc3nc2n(C)c1=N	x	13	x	42
COCCCn1c(C(=O)N2CCOCC2)cc2c(=O)n3cccc(C)c3nc21	x	x	-1	x
Cc1cccc(/C=C/c2nc3ccccc3c(=O)[nH]2)c1	27	0	6	1
COC(=O)C(C)n1cnc2c(nnn2-c2ccccc2)c1=O (centres undefined)	x	x	4	x
